miR-122 sensor – miR-122 Renilla sensor signal increase in Huh7, primary screen, miR-122 inhibitor project, cell-based, single point, plate reader; 340,000 tested, 0.3% active; activation (reporter increase), % at 12.5 µM; Huh7 miR-122 Renilla luciferase sensor, 48 h; neutral wells = 0, positive control = 100;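 active = mean replicate activation score at least 90 and every replicate individually at or above 90; inconclusive = only one of the two criteria met; inactive = neither criterion met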;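 note: higher luciferase means less miR-122 activity so hits act as miR-122 inhibitors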
Rtt109 Vps75 – inhibitors of C. albicans Rtt109/Vps75 HAT, primary screen, biochemical, ThioGlo CoA-SH fluorescence, plate reader; Histone acetyltransferase RTT109 (Candida albicans (strain SC5314 / ATCC MYA-2876)), …; purified Rtt109/Vps75, 4 h; inhibition, % at 34.9 µM; 330,000 tested, 0.16% active;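 active = inhibition of at least 50% in every replicate; inconclusive = best replicate reaches 50% inhibition but some replicates fall short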
Cneo AK release – Cryptococcus neoformans cell lysis inducers, primary screen, AK release luminescence, single concentration. C. neoformans lysis, adenylate kinase release luminescence, 4 h; normalised: neutral wells 0, clomiphene wells 100. lysis activity, % at 15 µM. 360,000 tested, 0.2% active;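 active = mean lysis activity across replicates of at least 80%, whatever share of replicates individually reach that level; inactive = mean lysis activity below 80%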
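read-out = cell lysis signal | test system = log-phase Cryptococcus neoformans yeast cells | input = cells at 5 × 10^6 per mL | medium = fresh YPD growth medium | signal = luminescent adenylate kinase detection reagent | timing = 4 h at 37 °C static, read 1 h later | dosing = single dose | controls = Clomiphene as positive lysis control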
GSIS activator – GLuc luminescence reporter in INS-1E cells, primary screen for activators of glucose-dependent secretion of insulin; INS-1E GLuc reporter insulin secretion, 2-3 h; activation, % at 16.6 µM; 370,000 tested, 0.61% active; AID 743287, 2014;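 active = lowest replicate activation of at least 40%, so every replicate reaches that level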;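 note: 0% = median of neutral control wells and 100% = median of IBMX positive control wells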
HIV Env fusion – inhibitors of HIV-1 Env-driven cell-cell fusion, primary screen, HeLa-JRFL effector, CEM21 target cells, luciferase; 360,000 tested, 1.1% active; inhibition, % at 12.3 µM;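 active = mean replicate inhibition score of at least 50 and every replicate individually at or above 50; inconclusive = only one of the two criteria met; inactive = mean below 50 and not all replicates reaching 50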;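 note: 0% = plate neutral controls and 100% = maraviroc near 300 nM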
dFosB activator – activators of delta FosB homodimer, primary screen, biochemical, fluorescence polarization, TAMRA-CDK5 oligo, single point; purified delta FosB; percent of positive-control signal above neutral wells; activation, % at 25 µM; 340,000 tested, 0.99% active; AID 493131, 2011;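 active = mean activation above about 17%, with every replicate also reaching it, limit read from the data, passing the limit was not always enough; inconclusive = only one of the two conditions met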
Target sequence (P13346 whole entry, looked up): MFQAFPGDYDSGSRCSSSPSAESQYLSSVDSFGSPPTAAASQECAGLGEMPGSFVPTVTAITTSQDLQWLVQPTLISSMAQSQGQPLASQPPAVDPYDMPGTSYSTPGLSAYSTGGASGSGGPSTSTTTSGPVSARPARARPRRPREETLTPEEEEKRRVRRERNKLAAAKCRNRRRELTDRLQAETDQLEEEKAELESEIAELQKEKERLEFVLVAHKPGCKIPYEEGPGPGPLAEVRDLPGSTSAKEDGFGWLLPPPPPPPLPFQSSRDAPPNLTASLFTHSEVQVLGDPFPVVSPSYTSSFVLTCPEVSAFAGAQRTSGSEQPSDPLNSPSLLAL
The depositor's hits bear a star; ? = inconclusive; . = not tested or not shown; [ ] = dose if it differs, or a comment. An excerpt weighted towards active compounds, which were near 2.4% of everything screened.

SMILES | miR-122 sensor | Rtt109 Vps75 | Cneo AK release | GSIS activator | HIV Env fusion | dFosB activator
COc1ccc(/C=N/Nc2cc(C)nc3c(C)cccc23)cc1 | . | 9 | -1 | 1 | -9 | 6
CO[C@@H]1CN(C)C(=O)c2cc(NC(=O)Cc3ccccc3)ccc2OC[C@H](C)NC[C@H]1C | . | . | 0 | 1 | 1[16.7 µM] | .
CCC(C)NC(=O)C1CCN(S(=O)(=O)c2cc([N+](=O)[O-])ccc2Cl)CC1 (configuration not stated) | -2 | 54* | . | 10 | 5 | -7
C[C@@]12CC(=O)NC1N(C(=O)c1cccc(C(F)(F)F)c1)C(c1ccccc1O)C2 (some centres not stated) | -7 | 13 | 2 | . | 105* | -4
C[C@@H]1CCCCO[C@H](CN(C)C(=O)c2ccccc2)[C@@H](C)CN([C@@H](C)CO)C(=O)c2cc(N(C)C)ccc2O1 | 4[16.7 µM] | . | 2 | 1 | -4[16.7 µM] | .
CSc1ccc(CN(C)C(=O)c2cccc(S(=O)(=O)N3CCN(Cc4ccccc4)CC3)c2)cc1 | . | -6 | 0 | -45 | 69* | -5
Cc1ccc(S(=O)(=O)Nc2ccc3c(c2)C(=O)N([C@H](C)CO)C[C@H](C)[C@@H](CN(C)S(=O)(=O)c2ccc(C)cc2)OCCCC[C@H](C)O3)cc1 | -2[16.7 µM] | . | -6 | -15 | -84[16.7 µM] | .
CCCCn1c(N2CCCC2)nc2c1c(=O)[nH]c(=O)n2C | -9 | -7 | -1 | 84* | 6 | 0
COc1ccc(NC(=O)c2cc(CC(C)C)nc3ccccc23)cc1 | 21 | 1 | 22 | . | 78* | -4
N#CNC(=Nc1cccc(Cl)c1)Oc1ccccc1 | 0 | -11 | 1 | 16 | 2 | -3
COC(=O)[C@@H]1[C@@H](CO)[C@@H]2Cn3c(ccc(-c4ccccc4F)c3=O)[C@@H]2N1Cc1ccccc1 | -6[16.7 µM] | . | -1 | 1 | . | .
COc1cc(C(=O)N/N=C/c2ccc(OC)c(CN3CCN(c4ccc(F)cc4)CC3)c2)ccc1O | . | 12 | . | 8 | 6 | 39*
CCS(=O)(=O)N1CCCCN2[C@H](CO)[C@H](c3ccc(-c4ccc(C#N)cc4)cc3)[C@@H]2C1 | 18[16.7 µM] | . | 2 | 7 | . | .
Cc1ccc(-n2nc3ccc(NC(=O)c4ccco4)cc3n2)cc1 | -1 | -11 | -8 | 65* | . | 9
CN(C)c1ccc2c(c1)[C@H]1C[C@H](CC(=O)N3CCCCC3)O[C@@H](CO)[C@H]1O2 | . | . | . | -10 | . | .
Cc1ccc(-n2nnc(-c3nccs3)n2)cc1 | 100* | -15 | -4 | 4 | -3 | 1
CCC(C)c1ccccc1OCCCN(C)Cc1ccccc1 (configuration not stated) | -1 | 0 | 8 | 192* | 15 | -11
CN1CCN(C(=O)C[C@@H]2CC[C@H]3[C@H](COc4ccc(NC(=O)c5cscn5)cc4C(=O)N3C)O2)CC1 | 2[16.7 µM] | . | -1 | -11 | 7[16.7 µM] | .
O=C(C[C@H]1CC[C@@H](NC(=O)CCN2CCCCC2)[C@H](CO)O1)Nc1ccccc1 | . | . | . | 13 | -31[16.7 µM] | .
CCN(C[C@H]1N[C@@](CC)(C(=O)OC)[C@H]2C(=O)N(C)C(=O)[C@@H]12)S(=O)(=O)c1ccc(-c2ccccc2)cc1 | . | 3 | 3 | -3 | -20 | -8
CCCC(=O)N1CCC2(CC1)CN(S(C)(=O)=O)[C@H](CO)c1c2c2ccc(OC)cc2n1C | . | . | . | 26 | . | .
COC(=O)[C@H](Cc1ccc(O)cc1)NC(=O)Cn1cnc(C(=O)Nc2ccc(C)c(C)c2)n1 | 0 | -2 | -2 | 13 | . | 0
O=C(CN1C(=O)c2ccccc2S1(=O)=O)c1ccccc1Cl | 3 | -9 | -10 | 2 | 83* | -6
COC(=O)[C@@]1(C)[C@H]2C(=O)N(Cc3ccccc3)C(=O)[C@H]2[C@H]2CN=C(SCc3ccccc3)N21 | -1 | -6 | 0 | -7 | 77* | 1
C/C=C/c1cnc2c(c1)C(=O)N([C@@H](C)CO)C[C@@H](C)[C@H](CN(C)C(=O)c1cccc(F)c1)O2 | . | . | 75 | 10 | -6[16.7 µM] | .
SMILES | miR-122 sensor | Rtt109 Vps75 | Cneo AK release | GSIS activator | HIV Env fusion | dFosB activator
Cc1ncccc1C(=O)N1CCCC(C(=O)c2ccc3c4c(cccc24)CC3)C1 (configuration not stated) | . | 5 | . | -8 | 90* | -9
COc1cc(-c2cc(C(=O)Nc3ccc(O)cc3)c3ccccc3n2)cc(OC)c1OC | . | 25 | . | -17 | 22 | 3
CN(C)S(=O)(=O)c1ccc(Nc2nc(C3CC3)nc3c2nnn3Cc2ccccc2Cl)cc1 | . | -2 | . | 0 | 48* | -6
CC(C)NC(=O)N(C)C[C@@H]1Oc2c(NS(C)(=O)=O)cccc2C(=O)N([C@H](C)CO)C[C@@H]1C | -1[16.7 µM] | . | -2 | 18 | 1[16.7 µM] | .
Nc1ccc(Cc2ccc(N)c(O)c2)cc1O | . | -5 | . | -10 | 9 | 44*
O=C(CN1CCOCC1)NCC[C@@H]1CC[C@H](NC(=O)c2ccc3c(c2)OCO3)[C@@H](CO)O1 | . | . | -3 | 9 | -8[16.7 µM] | .
C[C@H](CO)N1C[C@H](C)[C@@H](CN(C)Cc2ccccc2)Oc2ccc(NC(=O)C3CCCCC3)cc2C1=O | 1[16.7 µM] | . | 4 | -12 | 1[16.7 µM] | .
NS(=O)(=O)c1ccc(NC(=O)COC(=O)c2cn(-c3ccccc3)nc2-c2ccc(F)cc2)cc1 | . | 4 | . | 65* | -7 | ?
CC=Cc1ccc2n(c1=O)C[C@@H]1[C@@H](CO)[C@H](C(=O)NCc3ccccc3)[C@H]2N1C (mixture of isomers) | -6[16.7 µM] | . | 3 | 7 | . | .
COc1cc(NCCCCCCN)c2ncccc2c1OC | -4 | 3 | . | 1 | -29 | 18*
Nc1nc2ccc(S(=O)(=O)N3CCCCC3)cc2s1 | 11 | 152* | 0 | -2 | -5 | -3
C[C@@H]1CN([C@@H](C)CO)C(=O)c2cccc(N(C)C)c2O[C@@H]1CN(C)Cc1ccc(C(=O)Nc2ccccc2N)cc1 | 109*[16.7 µM] | . | 61 | . | 5[16.7 µM] | .
CC(=O)Nc1ccc(NC(=O)c2nc(S(=O)(=O)Cc3ccccc3)ncc2Cl)cc1 | 6 | 113* | 0 | 60* | -8 | 1
